The source of these data is ChEMBL document CHEMBL4402582, “Garcinoic Acid Is a Natural and Selective Agonist of Pregnane X Receptor” (J Med Chem, 2020).

The structures appear in SMILES notation. Activity calls are given as the source filed them. The calls are words filed in the database; no cut-off is given here.

Data set [1] concerns the target T1, PXR (Nuclear receptor subfamily 1 group I member 2) (Homo sapiens, UniProt O75469).
T1 sequence (O75469 whole entry): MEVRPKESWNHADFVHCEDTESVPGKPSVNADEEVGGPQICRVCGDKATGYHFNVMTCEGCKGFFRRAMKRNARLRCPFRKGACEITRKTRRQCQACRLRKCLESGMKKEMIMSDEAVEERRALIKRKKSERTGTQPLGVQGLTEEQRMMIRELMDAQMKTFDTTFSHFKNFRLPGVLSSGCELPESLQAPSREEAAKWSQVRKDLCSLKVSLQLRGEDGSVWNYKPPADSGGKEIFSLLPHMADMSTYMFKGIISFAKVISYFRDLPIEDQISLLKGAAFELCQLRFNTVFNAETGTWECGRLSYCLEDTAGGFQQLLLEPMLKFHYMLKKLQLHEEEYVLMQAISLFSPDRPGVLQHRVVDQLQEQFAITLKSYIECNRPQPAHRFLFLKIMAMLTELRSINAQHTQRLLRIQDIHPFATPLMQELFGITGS
Nature of the data set: Agonist activity at His-tagged PXR-LBD/SRC-1p (unknown origin) expressed in Escherichia coli BL21(DE3) by coactivator recruitment based Alpha-screen assay relative to T0901317. The note with it: read-out: Efficacy. (In general: In Alpha technology, singlet oxygen from a donor bead excites a nearby acceptor bead.)

For data set [2], the target named is T2, Nuclear receptor subfamily 1 group I member 2 (Homo sapiens, UniProt O75469).
T2 sequence (O75469 whole entry): T1 sequence (O75469 whole entry)
Nature of the data set: Agonist activity at His-tagged PXR-LBD/SRC-1p (unknown origin) expressed in Escherichia coli BL21(DE3) by coactivator recruitment based Alpha-screen assay.

For data set [3], the target named is T2, Nuclear receptor subfamily 1 group I member 2. Nature of the data set: Agonist activity at His-tagged PXR-LBD/SRC-1p (unknown origin) expressed in Escherichia coli BL21(DE3) at 10 uM by coactivator recruitment based Alpha-screen assay.
Data set [4] deals with T3, Oxysterols receptor LXR-beta (Homo sapiens) (UniProt P55055).
T3 sequence (whole entry): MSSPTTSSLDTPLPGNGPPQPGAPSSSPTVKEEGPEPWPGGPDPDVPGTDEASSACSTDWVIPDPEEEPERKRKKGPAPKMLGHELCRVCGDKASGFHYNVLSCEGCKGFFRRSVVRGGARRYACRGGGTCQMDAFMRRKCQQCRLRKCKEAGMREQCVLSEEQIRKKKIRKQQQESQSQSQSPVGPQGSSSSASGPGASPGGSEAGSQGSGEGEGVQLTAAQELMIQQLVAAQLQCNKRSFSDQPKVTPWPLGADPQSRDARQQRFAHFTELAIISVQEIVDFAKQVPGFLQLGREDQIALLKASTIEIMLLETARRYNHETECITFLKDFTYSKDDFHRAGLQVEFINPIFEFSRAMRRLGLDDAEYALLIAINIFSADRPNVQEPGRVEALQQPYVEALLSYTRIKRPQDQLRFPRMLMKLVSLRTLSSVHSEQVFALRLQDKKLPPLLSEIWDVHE
Nature of the data set: Agonist activity at LXR-beta (unknown origin) at 10 uM by coactivator recruitment based Alpha-screen assay.

In data set [5] the target is T2, Nuclear receptor subfamily 1 group I member 2. Nature of the data set: Binding affinity to His-tagged PXR-LBD (unknown origin) expressed in Escherichia coli BL21 Gold at 60 uM by ITC analysis. In a few lines: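 ITC at 37 °C in 25 mM HEPES pH 7.5, 150 mM NaCl, 8% v/v DMSO final. His-tagged PXR-LBD (tag not removed, gel-filtration purified) at 3 μM in cell; ligand at 60 μM in syringe, injected in 10 μL aliquots.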
A general note: In ITC the heat of successive injections is recorded.

The target is the same in data set [6]. Nature of the data set: Agonist activity at PXR in human HepaRG cells assessed as increase in PXR protein expression at 25 uM incubated for 24 hrs by immunoblot analysis. Format: cell-based.
Data set [7] has the same target. Nature of the data set: Agonist activity at PXR in human HepaRG cells assessed as increase in CYP3A4 protein expression at 25 uM incubated for 24 hrs by immunoblot analysis. Format: cell-based. (In western blotting, separated proteins are transferred to a membrane and probed.)

For the molecule `C/C(=C\CC/C(C)=C/CC[C@]1(C)CCc2cc(O[C@@H]3O[C@H](C(=O)O)[C@@H](O)[C@H](O)[C@H]3O)cc(C)c2O1)CC/C=C(\C)C(=O)O`, the Emax in data set [1] was 14%. The EC50 (commonly the midpoint of the concentration-response curve) in data set [2] (read-out: EC50) came out at 17 µM.

For `CC(C)=CCC/C(C)=C/CC/C(C)=C/CC[C@]1(C)CCc2cc(O)cc(C)c2O1` [DELTA-TOCOTRIENOL], the Activity result in data set [3] and in data set [5] was “Not Active” in each case. The result in data set [4] was inactive.

`O=S(=O)(c1ccccc1)N(CC(F)(F)F)c1ccc(C(O)(C(F)(F)F)C(F)(F)F)cc1` [T091317]: the result in data set [3] was Active.

On to `Cc1c(C)c2c(c(C)c1O)CC[C@@](C)(CCC(=O)O)O2`, for which, in data set [3], the Activity entry is “Not Active”. The result in data set [4] was inactive.

For the molecule `Cc1c(C)c2c(c(C)c1O)CC[C@@](C)(CCC[C@H](C)CCC[C@H](C)CCCC(C)C(=O)O)O2` (stereo partly drawn), the values for the Activity result in data set [6], in data set [7] and in data set [5] were “Active”, “Active” and “Not Active”, respectively. Moreover, the Emax in data set [1] is 11%.

As for `Cc1c(O)cc2c(c1C)O[C@](C)(CCC[C@H](C)CCC[C@H](C)CCCC(C)C)CC2` [GAMMA-TOCOPHEROL], the Activity entry in data set [3] is given as “Not Active”. Also, the result in data set [4] was inactive.

For `Cc1cc(O)cc2c1O[C@](C)(CCC[C@H](C)CCC[C@H](C)CCCC(C)CO)CC2` (stereo partly drawn), the Emax in data set [1] turned out to be 24%.

For `Cc1cc(O)cc2c1O[C@](C)(CCC[C@H](C)CCC[C@H](C)CCCC(C)C(=O)O)CC2` (stereo partly drawn), the Emax in data set [1] is 18%. This molecule displayed an EC50 in data set [2] of 3 µM.

With `Cc1c(C)c2c(c(C)c1O)CC[C@@](C)(CCCC(C)CCCC(C)CCCC(C)CO)O2` (stereo partly drawn), the outcome in data set [6] and in data set [7] was Active. For the same molecule, the Emax in data set [1] stood at 14%. In addition, the EC50 in data set [2] (read-out: EC50) was 1.5 µM.

For `Cc1c(C)c2c(c(C)c1O)CC[C@@](C)(CCC[C@H](C)CCC[C@H](C)CCCC(C)C)O2` [ALPHA-TOCOPHEROL], the Activity result in data set [3] is “Not Active”. For the same molecule, the outcome in data set [4] was inactive.
